These results are taken from ChEMBL document CHEMBL5113456, “2-Aminopyridines with a shortened amino sidechain as potent, selective, and highly permeable human neuronal nitric oxide synthase inhibitors” (Bioorg Med Chem, 2022).

One series has as its target T1, Nitric oxide synthase 3 (Homo sapiens, UniProt P29474).
T1 sequence (P29474 whole entry): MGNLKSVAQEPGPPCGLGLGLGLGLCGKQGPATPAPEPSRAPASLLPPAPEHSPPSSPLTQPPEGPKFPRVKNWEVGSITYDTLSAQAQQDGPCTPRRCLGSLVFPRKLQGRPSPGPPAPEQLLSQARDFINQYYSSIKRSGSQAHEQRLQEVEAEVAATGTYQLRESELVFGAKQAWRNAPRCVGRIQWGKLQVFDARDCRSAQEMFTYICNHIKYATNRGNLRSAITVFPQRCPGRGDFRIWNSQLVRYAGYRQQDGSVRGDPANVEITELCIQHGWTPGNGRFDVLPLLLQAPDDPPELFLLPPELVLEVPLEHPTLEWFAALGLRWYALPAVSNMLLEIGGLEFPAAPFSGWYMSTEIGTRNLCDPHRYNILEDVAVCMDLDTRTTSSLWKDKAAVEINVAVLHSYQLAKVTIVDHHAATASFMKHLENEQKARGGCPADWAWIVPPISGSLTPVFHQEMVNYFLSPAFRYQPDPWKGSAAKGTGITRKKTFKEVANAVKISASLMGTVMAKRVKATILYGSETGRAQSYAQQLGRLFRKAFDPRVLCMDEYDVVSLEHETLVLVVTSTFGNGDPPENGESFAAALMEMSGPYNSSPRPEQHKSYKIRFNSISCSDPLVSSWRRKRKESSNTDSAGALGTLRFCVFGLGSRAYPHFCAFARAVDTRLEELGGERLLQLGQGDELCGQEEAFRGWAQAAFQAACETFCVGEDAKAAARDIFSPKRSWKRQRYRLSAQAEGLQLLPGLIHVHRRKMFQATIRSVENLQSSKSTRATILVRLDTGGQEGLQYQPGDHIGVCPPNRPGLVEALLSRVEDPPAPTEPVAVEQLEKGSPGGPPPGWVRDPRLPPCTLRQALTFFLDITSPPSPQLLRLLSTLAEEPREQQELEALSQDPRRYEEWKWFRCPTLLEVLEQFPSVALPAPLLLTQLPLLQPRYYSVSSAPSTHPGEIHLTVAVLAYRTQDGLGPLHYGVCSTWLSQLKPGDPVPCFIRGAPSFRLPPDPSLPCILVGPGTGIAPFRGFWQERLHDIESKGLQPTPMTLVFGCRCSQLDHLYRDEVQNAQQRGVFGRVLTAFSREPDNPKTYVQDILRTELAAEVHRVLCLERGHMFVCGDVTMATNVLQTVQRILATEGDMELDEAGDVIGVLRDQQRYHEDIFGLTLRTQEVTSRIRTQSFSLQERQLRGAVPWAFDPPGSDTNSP
Put plainly: Inhibition of human eNOS using L-arginine as substrate assessed as reduction in NO production in the presence of NADPH by NO-hemoglobin capture assay. The method, boiled down:
(§1)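 Ki was obtained from IC50 by the Cheng–Prusoff equation. […] Enzyme was purified human NOS isoform. Assay buffer was 100 mM HEPES, 10% glycerol, pH 7.4–7.5, and stock buffer was 100 mM HEPES, pH 7.4–7.5. Plate reader syringe lines were equilibrated with assay buffer before the run.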

Series [1] can be described thus: Effective permeability of compound in PBS buffer at pH 7.4 at 200 uM incubated for 17 hrs by PAMPA-BBB assay. It is filed as ADME. The note with it: read-out: Peff.
Series [2] concerns the target Nitric oxide synthase 1 (Homo sapiens, UniProt P29475).
The target of series [3] is Nitric oxide synthase 1 (Rattus norvegicus, UniProt P29476).
Series [4] addresses Nitric oxide synthase, inducible (Homo sapiens, UniProt P35228). Put plainly: Inhibition of human iNOS using L-arginine as substrate assessed as reduction in NO production in the presence of NADPH by NO-hemoglobin capture assay. Put shortly:
as §1

Sequence of Nitric oxide synthase 1 (Homo sapiens, UniProt P29475) (P29475 whole entry): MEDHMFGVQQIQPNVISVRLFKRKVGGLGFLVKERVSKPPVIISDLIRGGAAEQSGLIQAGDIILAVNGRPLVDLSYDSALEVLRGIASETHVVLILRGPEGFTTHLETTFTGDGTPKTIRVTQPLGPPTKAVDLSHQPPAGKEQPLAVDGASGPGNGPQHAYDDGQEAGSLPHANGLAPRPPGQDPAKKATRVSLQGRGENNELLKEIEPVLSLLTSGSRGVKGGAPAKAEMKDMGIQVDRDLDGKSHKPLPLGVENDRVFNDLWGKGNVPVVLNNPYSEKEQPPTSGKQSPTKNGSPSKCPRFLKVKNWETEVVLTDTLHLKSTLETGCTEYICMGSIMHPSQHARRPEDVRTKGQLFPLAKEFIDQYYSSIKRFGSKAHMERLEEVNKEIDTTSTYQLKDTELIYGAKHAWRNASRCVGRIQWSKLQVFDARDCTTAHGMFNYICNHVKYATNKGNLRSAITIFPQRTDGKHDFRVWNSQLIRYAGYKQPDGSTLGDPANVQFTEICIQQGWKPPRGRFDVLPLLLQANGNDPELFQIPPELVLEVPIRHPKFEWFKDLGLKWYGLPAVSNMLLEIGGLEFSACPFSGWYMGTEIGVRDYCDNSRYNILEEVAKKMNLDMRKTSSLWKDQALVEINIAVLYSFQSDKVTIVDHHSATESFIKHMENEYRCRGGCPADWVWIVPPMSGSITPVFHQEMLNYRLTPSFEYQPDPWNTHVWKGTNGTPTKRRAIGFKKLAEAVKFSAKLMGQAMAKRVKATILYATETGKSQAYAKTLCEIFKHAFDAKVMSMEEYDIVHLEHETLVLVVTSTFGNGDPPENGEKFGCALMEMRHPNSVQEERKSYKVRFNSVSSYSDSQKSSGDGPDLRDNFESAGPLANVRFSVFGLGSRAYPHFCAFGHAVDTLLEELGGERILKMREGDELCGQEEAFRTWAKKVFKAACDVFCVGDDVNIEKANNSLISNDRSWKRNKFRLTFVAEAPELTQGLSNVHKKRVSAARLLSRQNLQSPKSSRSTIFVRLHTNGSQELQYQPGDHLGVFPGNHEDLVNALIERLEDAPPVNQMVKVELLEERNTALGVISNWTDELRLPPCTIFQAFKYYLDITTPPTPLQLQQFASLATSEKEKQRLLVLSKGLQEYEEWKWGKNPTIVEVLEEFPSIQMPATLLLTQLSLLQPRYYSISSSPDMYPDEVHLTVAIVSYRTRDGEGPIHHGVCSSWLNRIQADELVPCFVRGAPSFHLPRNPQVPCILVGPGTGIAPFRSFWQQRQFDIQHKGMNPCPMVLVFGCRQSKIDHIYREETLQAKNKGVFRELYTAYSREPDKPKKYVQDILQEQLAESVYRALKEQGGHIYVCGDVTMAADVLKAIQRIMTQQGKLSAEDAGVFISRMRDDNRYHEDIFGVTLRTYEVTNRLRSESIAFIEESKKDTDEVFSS
Sequence of Nitric oxide synthase 1 (Rattus norvegicus, UniProt P29476) (P29476 whole entry): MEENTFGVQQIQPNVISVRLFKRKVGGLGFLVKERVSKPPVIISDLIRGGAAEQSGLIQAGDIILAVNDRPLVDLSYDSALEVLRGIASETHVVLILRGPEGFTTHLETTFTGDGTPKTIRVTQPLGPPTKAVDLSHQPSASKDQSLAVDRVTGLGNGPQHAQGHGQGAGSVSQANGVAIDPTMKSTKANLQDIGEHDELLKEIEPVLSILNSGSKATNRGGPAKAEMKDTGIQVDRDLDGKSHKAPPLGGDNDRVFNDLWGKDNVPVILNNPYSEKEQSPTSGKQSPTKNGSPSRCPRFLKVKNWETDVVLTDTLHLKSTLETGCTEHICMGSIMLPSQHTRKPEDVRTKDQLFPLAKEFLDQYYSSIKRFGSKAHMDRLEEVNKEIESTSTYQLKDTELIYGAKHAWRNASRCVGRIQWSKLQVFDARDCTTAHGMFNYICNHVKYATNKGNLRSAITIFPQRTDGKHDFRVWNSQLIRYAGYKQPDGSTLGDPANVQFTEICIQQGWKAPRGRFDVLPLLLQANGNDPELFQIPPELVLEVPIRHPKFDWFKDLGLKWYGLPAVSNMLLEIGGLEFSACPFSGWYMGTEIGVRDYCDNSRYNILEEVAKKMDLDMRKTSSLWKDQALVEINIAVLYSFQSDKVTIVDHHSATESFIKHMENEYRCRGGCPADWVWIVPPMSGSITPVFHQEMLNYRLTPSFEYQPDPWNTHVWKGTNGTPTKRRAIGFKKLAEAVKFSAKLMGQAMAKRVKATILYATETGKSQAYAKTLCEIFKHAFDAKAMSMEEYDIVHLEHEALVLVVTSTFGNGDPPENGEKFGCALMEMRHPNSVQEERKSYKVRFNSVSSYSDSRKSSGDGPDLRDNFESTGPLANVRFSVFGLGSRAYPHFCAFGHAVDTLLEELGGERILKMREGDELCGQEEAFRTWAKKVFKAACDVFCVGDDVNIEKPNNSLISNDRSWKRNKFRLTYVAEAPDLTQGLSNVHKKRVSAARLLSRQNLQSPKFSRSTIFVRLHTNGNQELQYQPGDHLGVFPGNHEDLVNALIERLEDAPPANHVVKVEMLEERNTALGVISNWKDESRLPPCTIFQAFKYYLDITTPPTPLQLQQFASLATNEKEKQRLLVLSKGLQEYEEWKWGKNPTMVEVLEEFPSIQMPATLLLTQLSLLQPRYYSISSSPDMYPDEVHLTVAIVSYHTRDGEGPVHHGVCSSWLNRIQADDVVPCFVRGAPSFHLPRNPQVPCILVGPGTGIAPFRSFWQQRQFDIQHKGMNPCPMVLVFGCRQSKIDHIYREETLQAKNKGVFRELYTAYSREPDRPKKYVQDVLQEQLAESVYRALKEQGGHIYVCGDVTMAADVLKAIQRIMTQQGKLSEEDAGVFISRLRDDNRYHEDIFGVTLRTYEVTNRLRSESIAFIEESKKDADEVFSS
Sequence of Nitric oxide synthase, inducible (P35228 whole entry): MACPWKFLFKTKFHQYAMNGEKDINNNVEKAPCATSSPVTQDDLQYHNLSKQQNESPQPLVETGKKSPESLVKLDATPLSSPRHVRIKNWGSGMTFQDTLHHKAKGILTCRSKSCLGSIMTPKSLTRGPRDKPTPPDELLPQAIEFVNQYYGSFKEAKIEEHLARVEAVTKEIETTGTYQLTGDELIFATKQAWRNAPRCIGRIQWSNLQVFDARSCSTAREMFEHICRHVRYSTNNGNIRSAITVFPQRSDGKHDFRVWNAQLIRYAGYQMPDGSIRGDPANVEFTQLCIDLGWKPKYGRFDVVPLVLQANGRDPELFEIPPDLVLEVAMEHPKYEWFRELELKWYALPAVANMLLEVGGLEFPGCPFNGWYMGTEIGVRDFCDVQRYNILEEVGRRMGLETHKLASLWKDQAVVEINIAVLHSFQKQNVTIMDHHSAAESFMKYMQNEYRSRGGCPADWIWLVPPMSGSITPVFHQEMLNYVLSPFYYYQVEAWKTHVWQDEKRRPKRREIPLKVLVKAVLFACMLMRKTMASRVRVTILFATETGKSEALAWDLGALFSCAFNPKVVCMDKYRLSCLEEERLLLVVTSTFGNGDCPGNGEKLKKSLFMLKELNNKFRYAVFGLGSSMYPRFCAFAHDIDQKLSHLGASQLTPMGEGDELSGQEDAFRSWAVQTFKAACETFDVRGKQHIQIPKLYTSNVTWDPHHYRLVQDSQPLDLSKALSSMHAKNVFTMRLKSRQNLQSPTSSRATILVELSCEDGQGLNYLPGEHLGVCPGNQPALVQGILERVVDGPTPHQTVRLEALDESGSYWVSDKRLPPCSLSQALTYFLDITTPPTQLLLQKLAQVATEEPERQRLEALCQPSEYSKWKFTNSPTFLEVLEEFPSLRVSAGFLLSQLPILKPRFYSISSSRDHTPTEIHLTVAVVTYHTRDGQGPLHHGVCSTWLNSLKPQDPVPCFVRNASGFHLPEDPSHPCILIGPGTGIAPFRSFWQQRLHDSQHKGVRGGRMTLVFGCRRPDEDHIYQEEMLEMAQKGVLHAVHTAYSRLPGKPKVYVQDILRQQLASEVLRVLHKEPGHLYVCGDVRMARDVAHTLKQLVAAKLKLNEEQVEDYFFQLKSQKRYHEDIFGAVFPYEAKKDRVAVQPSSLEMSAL

As to `Cc1cc(N)nc(C#CCCN(C)C)c1`, the Ki (in general, the dissociation constant of the complex between target and ligand, obtained from inhibition or displacement) at Nitric oxide synthase 3 was 70.5 µM; at Nitric oxide synthase 1 [2], 0.327 µM; at Nitric oxide synthase 1 [3], 0.242 µM; in series [4], 29.8 µM. In series [1], the Papp at 17 h, 200 µM was determined as 4.7 ×10⁻⁶ cm/s.
Take `Cc1cc(N)nc(CCCN2CCN(C)CC2)c1`: the values for the Ki at Nitric oxide synthase 3 and on Nitric oxide synthase 1 [3] were 12.5 µM and 0.056 µM, respectively. The Papp at 17 h, 200 µM in series [1] is 2.2 ×10⁻⁶ cm/s.
For `Cc1cc(N)nc(CCCN(C)C)c1`, the inhibition constant Ki at Nitric oxide synthase 3 was found to be 3.66 µM. For the same compound, in series [1], the Papp at 17 h, 200 µM was 2 ×10⁻⁶ cm/s.
For `Cc1cc(N)nc(C#CCN2CC(F)(F)C2)c1`, the Ki on Nitric oxide synthase 3 came to 5.13 µM; at Nitric oxide synthase 1 [2], 0.488 µM; on Nitric oxide synthase 1 [3], 0.465 µM; in series [4], 11.1 µM. In addition, the Papp at 17 h, 200 µM in series [1] stood at 19.6 ×10⁻⁶ cm/s.
Turning to `CNCCCc1cc(C)cc(N)n1`, the Ki on Nitric oxide synthase 3 amounted to 1.47 µM. Also, the Papp at 17 h, 200 µM in series [1] turned out to be 0.96 ×10⁻⁶ cm/s.
Turning to `Cc1cc(N)nc(CCCN2CCC(F)(F)CC2)c1`, the Ki was determined as 18.6 µM on Nitric oxide synthase 3, 0.048 µM at Nitric oxide synthase 1 [2], 0.046 µM on Nitric oxide synthase 1 [3] and 6.48 µM in series [4]. Moreover, the Papp at 17 h, 200 µM in series [1] was 17.3 ×10⁻⁶ cm/s.
For `Cc1cc(N)nc(CCCN2CC(F)(F)C2)c1` the same measures were 6.27 µM, 0.149 µM, 0.095 µM, 4.36 µM and 17.5 ×10⁻⁶ cm/s.
On to `CNCC#Cc1cc(C)cc(N)n1`, for which the Ki on Nitric oxide synthase 3 came out at 1.92 µM. The Papp at 17 h, 200 µM in series [1] is 4.7 ×10⁻⁶ cm/s.
With `Cc1cc(N)nc(C#CCN2CCC(F)(F)CC2)c1`, the Ki stood at 18.9 µM on Nitric oxide synthase 3, 1.43 µM at Nitric oxide synthase 1 [2], 1.59 µM at Nitric oxide synthase 1 [3] and 27.4 µM in series [4]. In addition, the Papp at 17 h, 200 µM in series [1] came to 21.1 ×10⁻⁶ cm/s.
As to `Cc1cc(N)nc(CCCCN(C)C)c1`, the Ki was 7.35 µM on Nitric oxide synthase 3 and 7.67 µM in series [4]. Also, the Papp at 17 h, 200 µM in series [1] is 2.3 ×10⁻⁶ cm/s.
For `Cc1cc(N)nc(C#CCN2CCN(C)CC2)c1`, the Ki on Nitric oxide synthase 3 worked out at 43.8 µM. In series [1], the Papp at 17 h, 200 µM was 3.2 ×10⁻⁶ cm/s.
